Assay results published in ChEMBL document CHEMBL3102786, “Anilides and quinolones with nitrogen-bearing substituents from benzothiophene and thienothiophene series: synthesis, photochemical synthesis, cytostatic evaluation, 3D-derived QSAR analysis and DNA-binding properties” (Eur J Med Chem, 2014).
The source made the active and inactive calls. The rule behind the calls is not given here.

What was measured:
[1] = target: DNA topoisomerase 2-alpha (Homo sapiens) (UniProt P11388); assay: Inhibition of DNA topoisomerase 2 (unknown origin)-mediated DNA cleavage assessed as linear band at 50 uM by agarose gel electrophoresis
Chain of DNA topoisomerase 2-alpha (Homo sapiens) (P11388 whole entry): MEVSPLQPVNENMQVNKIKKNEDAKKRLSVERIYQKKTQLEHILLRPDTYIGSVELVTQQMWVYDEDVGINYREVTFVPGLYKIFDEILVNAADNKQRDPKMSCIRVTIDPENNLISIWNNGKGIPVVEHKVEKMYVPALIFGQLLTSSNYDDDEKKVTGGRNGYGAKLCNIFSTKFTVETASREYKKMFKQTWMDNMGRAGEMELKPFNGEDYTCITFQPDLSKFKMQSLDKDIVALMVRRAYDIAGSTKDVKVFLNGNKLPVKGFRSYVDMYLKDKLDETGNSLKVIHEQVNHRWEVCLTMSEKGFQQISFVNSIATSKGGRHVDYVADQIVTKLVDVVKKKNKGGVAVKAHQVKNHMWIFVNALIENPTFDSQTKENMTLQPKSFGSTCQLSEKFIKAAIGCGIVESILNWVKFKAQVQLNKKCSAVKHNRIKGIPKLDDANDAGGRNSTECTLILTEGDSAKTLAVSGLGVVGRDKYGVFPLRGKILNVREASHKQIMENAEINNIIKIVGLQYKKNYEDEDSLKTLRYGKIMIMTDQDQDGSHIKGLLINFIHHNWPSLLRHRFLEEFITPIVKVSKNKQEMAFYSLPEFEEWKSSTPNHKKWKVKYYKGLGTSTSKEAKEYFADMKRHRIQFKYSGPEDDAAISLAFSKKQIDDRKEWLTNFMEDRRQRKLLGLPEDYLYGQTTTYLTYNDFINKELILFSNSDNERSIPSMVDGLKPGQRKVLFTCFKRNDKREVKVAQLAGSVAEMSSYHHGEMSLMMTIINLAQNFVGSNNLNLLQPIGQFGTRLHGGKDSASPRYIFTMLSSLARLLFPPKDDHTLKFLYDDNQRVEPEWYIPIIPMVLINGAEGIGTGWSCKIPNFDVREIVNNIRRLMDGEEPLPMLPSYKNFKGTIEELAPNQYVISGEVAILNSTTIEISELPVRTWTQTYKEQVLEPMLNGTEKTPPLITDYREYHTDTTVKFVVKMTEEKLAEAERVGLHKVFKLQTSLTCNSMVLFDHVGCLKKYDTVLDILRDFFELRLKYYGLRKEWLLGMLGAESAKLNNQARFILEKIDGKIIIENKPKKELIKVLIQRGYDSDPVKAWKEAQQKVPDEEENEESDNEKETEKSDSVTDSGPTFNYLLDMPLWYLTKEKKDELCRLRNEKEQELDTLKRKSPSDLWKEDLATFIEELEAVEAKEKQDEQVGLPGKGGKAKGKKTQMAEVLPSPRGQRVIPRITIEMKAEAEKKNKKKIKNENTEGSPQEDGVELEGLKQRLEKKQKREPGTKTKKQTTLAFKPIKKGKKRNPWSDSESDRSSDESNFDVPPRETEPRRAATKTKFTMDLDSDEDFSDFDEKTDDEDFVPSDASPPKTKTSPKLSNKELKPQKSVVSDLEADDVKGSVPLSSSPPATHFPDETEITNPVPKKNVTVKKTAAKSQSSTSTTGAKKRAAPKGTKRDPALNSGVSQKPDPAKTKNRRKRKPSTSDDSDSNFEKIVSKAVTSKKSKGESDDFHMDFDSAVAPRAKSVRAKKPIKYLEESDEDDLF
How it was run: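 Topoisomerase II DNA cleavage assay was run per an earlier method, with etoposide as the Topo II poison positive control. Compounds came from 10 mM DMSO stocks freshly diluted in aqueous buffer.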

[2] = target: T1, DNA topoisomerase 1 (Homo sapiens) (UniProt P11387); assay: Inhibition of human topoisomerase 1-mediated DNA cleavage assessed as accumulation of nicked DNA at 1 to 50 uM by agarose gel electrophoresis
T1 sequence (whole entry): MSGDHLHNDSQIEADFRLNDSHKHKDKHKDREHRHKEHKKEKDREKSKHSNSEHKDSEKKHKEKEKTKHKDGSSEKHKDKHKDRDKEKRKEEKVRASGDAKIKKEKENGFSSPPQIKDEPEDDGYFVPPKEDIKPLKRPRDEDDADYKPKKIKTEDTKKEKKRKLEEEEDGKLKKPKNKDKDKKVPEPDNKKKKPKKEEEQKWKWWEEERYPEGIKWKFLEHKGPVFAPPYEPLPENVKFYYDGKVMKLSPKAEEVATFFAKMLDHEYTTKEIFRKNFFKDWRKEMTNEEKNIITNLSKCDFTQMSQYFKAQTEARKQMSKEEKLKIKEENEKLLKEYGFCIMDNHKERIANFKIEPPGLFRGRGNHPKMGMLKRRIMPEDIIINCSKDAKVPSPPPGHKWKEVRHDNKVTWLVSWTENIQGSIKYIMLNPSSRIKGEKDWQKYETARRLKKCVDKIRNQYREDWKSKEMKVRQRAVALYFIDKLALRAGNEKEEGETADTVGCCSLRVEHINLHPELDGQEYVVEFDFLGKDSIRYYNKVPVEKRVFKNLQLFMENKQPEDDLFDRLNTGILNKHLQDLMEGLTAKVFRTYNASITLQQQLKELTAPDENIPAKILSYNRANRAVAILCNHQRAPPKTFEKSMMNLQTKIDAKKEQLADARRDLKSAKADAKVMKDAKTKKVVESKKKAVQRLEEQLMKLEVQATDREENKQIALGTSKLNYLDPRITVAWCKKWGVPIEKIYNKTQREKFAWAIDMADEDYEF
How it was run: (§1)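 Supercoiled pUC19 plasmid was incubated with or without compound across the stated µM range, then relaxed with human topoisomerase I. Reactions were stopped with SDS and proteinase K. Samples were run on a 1% agarose gel in TBE for 2 h at 120 V and post-stained with ethidium bromide. Supercoiled, relaxed and nicked bands were scored under UV.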

Nucleic Acid [3] = assay: Binding affinity to Escherichia coli supercoiled pUC19 DNA assessed as intercalation at 1 to 50 uM by agarose gel electrophoresis in presence of human DNA topoisomerase 1; type: nucleic-acid assay; how it was run: as §1
DNA [4] = assay: Binding affinity to calf thymus DNA assessed as change in melting temperature at 1 drug/DNA ratio by spectrophotometry; type: nucleic-acid assay; conditions: Bos taurus
How it was run: (§2)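 CT-DNA (20 µM) was dialyzed and incubated alone or with compound at drug/base-pair ratio R 0.25–1 in BPE buffer (6 mM Na2HPO4, 2 mM NaH2PO4, 1 mM EDTA, pH 7.1). A260 was read every min from 20–100 °C at 1 °C/min against a compound-matched reference. Tm was taken from the first-derivative midpoint, and ΔTm = Tm(drug+DNA) − Tm(DNA alone).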

DNA [5] = assay: Binding affinity to calf thymus DNA assessed as change in melting temperature at 0.5 drug/DNA ratio by spectrophotometry; type: nucleic-acid assay; conditions: Bos taurus; how it was run: as §2
[6] = Cytotoxicity against human H460 cells after 72 hrs by MTT assay; type: functional, cell-based, NCI-H460
How it was run: (§3)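 HCT 116 and H 460 were seeded at 3×10^4 cells/mL and MCF-7 at 5×10^4 cells/mL in DMEM with 10% FBS, 2 mM glutamine and antibiotics, at 37 °C in 5% CO2. Compounds were added after 24 h (DMSO <1%). After 72 h, MTT absorbance was read at 570 nm. Runs were technical quadruplicates with ≥2 biological replicates, and IC50 was obtained by linear interpolation around 50% growth.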

DNA [7] = assay: Binding affinity to calf thymus DNA assessed as change in melting temperature at 0.25 drug/DNA ratio by spectrophotometry; type: nucleic-acid assay; conditions: Bos taurus; how it was run: as §2
MCF7 = assay: Cytotoxicity against human MCF7 cells after 72 hrs by MTT assay; type: functional, cell-based; how it was run: as §3
HCT-116 = assay: Cytotoxicity against human HCT116 cells after 72 hrs by MTT assay; type: functional, cell-based; how it was run: as §3
Nucleic Acid [8] = assay: Binding affinity to Escherichia coli supercoiled pUC19 DNA assessed as intercalation at 20 to 50 uM by agarose gel electrophoresis in presence of human DNA topoisomerase 1; type: nucleic-acid assay; how it was run: as §1
DNA [9] = assay: Binding affinity to calf thymus DNA assessed as hypochromic effect at 20 uM by UV-Visible spectroscopy relative to control; type: nucleic-acid assay; conditions: Bos taurus
How it was run: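 Compound (20 µM) in BPE buffer pH 7.1 was titrated with CT-DNA, 10–100 µM in 10 µM steps and then to 200 µM in 20 µM steps (base pairs). Spectra were recorded from 230–530 nm in a 10 mm quartz cuvette, referenced against a cuvette holding the same DNA concentration.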

Nucleic Acid [10] = assay: Binding affinity to Escherichia coli supercoiled pUC19 DNA assessed as intercalation at 0.2 to 5 uM by agarose gel electrophoresis in presence of human DNA topoisomerase 1; type: nucleic-acid assay; how it was run: as §1
[11] = Binding affinity to DNA (unknown origin) assessed as inhibition of DNase1-mediated cleavage at 2 to 5 uM by DNase1 footprinting assay
How it was run: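 DNase I footprinting run essentially per an earlier protocol. Gels were exposed to a storage screen at room temperature and then scanned. Compounds were made as 10 mM DMSO stocks and freshly diluted into aqueous buffer.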

DNA [12] = assay: Binding affinity to calf thymus DNA at 50 uM by circular dichroism spectra analysis; type: nucleic-acid assay; conditions: Bos taurus
How it was run: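 Drug (50 µM) was incubated in BPE buffer with or without CT-DNA at 0.1–100 µM. CD spectra were recorded from 480 to 230 nm in a 10 mm quartz cell at 20 °C under Peltier control.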

[13] = target: DNA topoisomerase 2-alpha (Homo sapiens) (UniProt P11388); conditions: 20 to 50 uM

SMILES	Topo II DNA cleavage inhibition (active/not active) [1]	inhibition [2]	Activity (DNA [4])	Activity (DNA [5])	IC50 ([6]; Homo sapiens, NCI-H460, 72 h) [µM]	Activity (DNA [7])	IC50 (MCF7; Homo sapiens, MCF7, 72 h) [µM]	IC50 (HCT-116; Homo sapiens, HCT-116, 72 h) [µM]	further results
CN(C)c1ccc2[nH]c(=O)c3sc4ccccc4c3c2c1	inactive	inactive	inactive	inactive	37	inactive	7	7	Activity (Nucleic Acid [3]): inactive
Nc1ccc(NC(=O)c2sc3ccccc3c2Cl)cc1 [listing 1 of 3 here]	inactive	inactive	inactive	inactive		inactive			Activity (Nucleic Acid [3]): inactive
CN(C)c1ccc2c(c1)c1c(sc3ccccc31)c(=O)n2C	inactive	inactive			13		16	5	Activity (Nucleic Acid [8]): Active; Activity (DNA [9]): 46%; ΔTm (DNA [4]): 3 °C; ΔTm (DNA [5]): 0 °C
CC(=O)Nc1ccc2c(c1)c1c(sc3ccccc31)c(=O)n2CCCN(C)C	inactive	inactive			0.3		0.6	0.2	Activity (Nucleic Acid [10]): Active; Activity [11]: Active; Activity (DNA [9]): 24%; ΔTm (DNA [4]): 19 °C; ΔTm (DNA [5]): 12.7 °C; ΔTm (DNA [7]): 10 °C
CC(=O)N(C)c1ccc2c(c1)c1c(sc3ccccc31)c(=O)n2C					40		≥ 100	14	
CC(=O)Nc1ccc(NC(=O)c2sc3ccccc3c2Cl)cc1	inactive		inactive	inactive	> 100	inactive	> 100	> 100	
CC(=O)Nc1ccc2[nH]c(=O)c3sc4ccccc4c3c2c1	inactive	inactive	inactive	inactive	> 100	inactive	76	30	Activity (Nucleic Acid [8]): Active
CN(C)c1ccc(NC(=O)c2sc3sccc3c2Cl)cc1					> 100		> 100	> 100	
Nc1ccc(NC(=O)c2sc3ccccc3c2Cl)cc1 [listing 2 of 3 here]					> 100			≥ 100	IC50 (MCF7; mcf7): 24 µM
C[N+](C)(C)c1ccc2[nH]c(=O)c3sc4ccccc4c3c2c1	inactive	inactive			> 100		50	> 100	Activity (Nucleic Acid [10]): Active; Activity [11]: Active; Activity (DNA [12]): inactive; Activity (DNA [9]): 49%; ΔTm (DNA [4]): 16.9 °C; ΔTm (DNA [5]): 12.8 °C; ΔTm (DNA [7]): 10 °C
Cn1c(=O)c2sc3ccccc3c2c2cc([N+](C)(C)C)ccc21	inactive	inactive			18		10	5	Activity (Nucleic Acid [10]): Active; Activity [11]: Active; Activity (DNA [12]): inactive; Activity (DNA [9]): 48%; ΔTm (DNA [4]): 5.9 °C; ΔTm (DNA [5]): 2.9 °C
CC(=O)Nc1ccc(NC(=O)c2sc3sccc3c2Cl)cc1					> 100		> 100	≥ 100	
O=C(Nc1ccc([N+](=O)[O-])cc1)c1sc2sccc2c1Cl					> 100		≥ 100	> 100	
COc1cc([C@@H]2c3cc4c(cc3[C@@H](O[C@@H]3O[C@@H]5CO[C@@H](C)O[C@H]5[C@H](O)[C@H]3O)[C@H]3COC(=O)[C@H]23)OCO4)cc(OC)c1O									inhibition [13]: Active
O=c1[nH]c2ccc([N+](=O)[O-])cc2c2c1sc1ccccc12	inactive	inactive			18		49	22	Activity (Nucleic Acid [3]): inactive
Nc1ccc2[nH]c(=O)c3sc4ccccc4c3c2c1 [listing 1 of 3 here]					6		2	3	
O=C(Nc1ccc([N+](=O)[O-])cc1)c1sc2ccccc2c1Cl	inactive		inactive	inactive	55	inactive	> 100	≥ 100	
Nc1ccc2[nH]c(=O)c3sc4ccccc4c3c2c1 [listing 2 of 3 here]	inactive	inactive	inactive	inactive		inactive			Activity (Nucleic Acid [8]): Active; Activity (DNA [9]): 58%; ΔTm (DNA [5]): 2 °C
CN(C)c1ccc(NC(=O)c2sc3ccccc3c2Cl)cc1	inactive		inactive	inactive	> 100	inactive	> 100	> 100	
Nc1ccc(NC(=O)c2sc3ccccc3c2Cl)cc1 [listing 3 of 3 here]									IC50 (MCF7; mcf7): ≥ 100 µM
Nc1ccc2[nH]c(=O)c3sc4ccccc4c3c2c1 [listing 3 of 3 here]									IC50 ([6]; nci-h460): 9 µM; IC50 (HCT-116; hct-116): 4 µM
C[N+](C)(C)c1ccc(NC(=O)c2sc3ccccc3c2Cl)cc1	Active	inactive			20		17	17	Activity (Nucleic Acid [8]): Active; Activity (DNA [9]): 23%; ΔTm (DNA [4]): 3 °C; ΔTm (DNA [5]): 1 °C
